pKd: −log10 of the molar value. In brackets after ≈: the same amount, converted by molar mass. Activity calls are given as the source filed them. No cut-off for these calls is given here.
How the values were obtained:
[1] = molecular target: T1, Nuclear receptor subfamily 4immunitygroup A member 1 (Homo sapiens, UniProt P22736); assay: Agonist activity at nuclear orphan receptor Nur77 expressed in human BGC823 cells co-transfected with fused GAL4-DBD assessed as transactivation after 12 hrs by luciferase reporter gene assay; format: functional, cell-based; conditions: BGC-823
SW-620 = assay: Antiproliferative activity against human SW620 cells assessed as number of viable cells after 72 hrs by MTT assay; format: functional
How it was run: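 BGC-823 gastric and SW620 colon cancer cells incubated 72 h with various Csn-B concentrations; viable cells counted by MTT assay.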

Mus musculus [2] = organism: Mus musculus; assay: Reduction in blood glucose level in insulin treated mouse C57BL/6 within 30 mins; format: functional
How it was run: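 C57BL/6 mice fasted 5 h with water, then injected intraperitoneally with insulin (0.5 U kg-1), alone or with compound at 50 mg kg-1. Tail-vein blood glucose was read by glucometer at 15–300 min after treatment. Means ± s.e.m.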

[3] = molecular target: T1, Nuclear receptor subfamily 4immunitygroup A member 1; assay: Induction of Nur77-SRC2 interaction in HEK293T cells by GST-pull-down assay; format: cell-based; conditions: HEK-293T
How it was run: (§1)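 293T cells transfected with Flag-SRC-1, -2 or -3 and treated at 10⁻⁶ M for 3 h. Lysates were incubated with GST-Nur77 or GST alone, and bound SRC was detected by pull-down against input levels.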

[4] = molecular target: T1, Nuclear receptor subfamily 4immunitygroup A member 1; assay: Agonist activity at nuclear orphan receptor Nur77 expressed in human BGC823 cells co-transfected with pLuc-2900 containing Nr4a1 promoter assessed as transcriptional activity; format: functional, cell-based; conditions: BGC-823
[5] = molecular target: Nuclear receptor subfamily 4 group A member 1 (Mus musculus) (UniProt P12813); assay: Agonist activity at Nur77 in wild-type mouse C57BL/6 assessed as phosphofructokinase mRNA at 50 mg/kg, ip within 30 to 300 mins by real-time PCR analysis; format: functional, organism-based; parameters: dose 50 mg/kg
[6] = molecular target: Nuclear receptor subfamily 4 group A member 1 (Mus musculus) (UniProt P12813); assay: Agonist activity at Nur77 in insulin treated mouse C57BL/6 assessed as glucose-6-phosphatase mRNA after 60 mins by real-time PCR relative to control; format: functional
BGC-823 [7] = assay: Induction of Nur77 mediated apoptosis in human BGC823 cells assessed as cytochrome C release […] at 5 uM after 24 hrs by Western blotting analysis; format: functional, cell-based
[8] = molecular target: Nuclear receptor subfamily 4 group A member 3 (Homo sapiens) (UniProt Q92570); assay: Agonist activity at nuclear orphan receptor NOR1 expressed in human BGC823 cells co-transfected with fused GAL4-NOR1(LBD) assessed as transactivation after 12 hrs by transactivation assay; format: functional, cell-based; conditions: BGC-823
BGC-823 [9] = assay: Induction of Nur77 mediated apoptosis in human BGC823 cells transfected with si-Nur77 at 5 uM after 48 hrs by flow cytometry assay; format: functional; conditions: in the assay text read “5 ug/ml” for “5 uM”
How it was run: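 BGC-823 gastric cancer cells, transfected or not with Nur77 siRNA or scrambled control siRNA, then exposed to 5 μg ml-1 for 48 h. Apoptotic cells were counted by flow cytometry.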

[10] = molecular target: Nuclear receptor subfamily 4 group A member 1 (Mus musculus) (UniProt P12813); assay: Agonist activity at Nur77 in wild-type mouse C57BL/6 assessed as phosphofructokinase mRNA at 50 mg/kg, ip after 300 mins by real-time PCR analysis; format: functional, organism-based; parameters: dose 50 mg/kg
[11] = molecular target: T1, Nuclear receptor subfamily 4immunitygroup A member 1; assay: Agonist activity at nuclear orphan receptor Nur77 expressed in human BGC823 cells co-transfected with pLuc-3500 containing Nr4a1 promoter assessed as transcriptional activity; format: functional, cell-based; conditions: BGC-823
[12] = molecular target: Nuclear receptor subfamily 4 group A member 2 (Homo sapiens) (UniProt P43354); assay: Agonist activity at nuclear orphan receptor Nurr1 expressed in human BGC823 cells co-transfected with fused GAL4-Nurr1(LBD) assessed as transactivation after 12 hrs by transactivation assay; format: functional, cell-based; conditions: BGC-823
Mus musculus [13] = assay: Increase in blood glucose level in wild-type mouse C57BL/6 at 50 mg/kg, ip within 30 mins; format: functional; conditions: route intraperitoneal
How it was run: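 C57BL/6 mice (wild-type or Nr4a1-/-, six weeks old) fasted 16 h with water, then given 50 mg kg-1 intraperitoneally. DMSO (50 μl) or injection without vehicle served as controls. Tail-vein blood glucose was read by glucometer at 15, 30, 60, 90, 120, 180 and 300 min. Means ± s.e.m.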

NIH3T3 = assay: Antiproliferative activity against mouse NIH/3T3 cells assessed as number of viable cells after 72 hrs by MTT assay; format: functional, cell-based
BGC-823 [14] = assay: Induction of mitochondrial translocation of Nur77 from nucleus in human BGC823 cells transfected with GFP-Nur77 at 5 ug/ml after 12 hrs using immunostained with anti-Hsp60 by confocal microscopy; format: functional, cell-based
How it was run: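 BGC-823 cells transfected with GFP-Nur77, treated at 5 μg ml-1 for 12 h, immunostained with anti-Hsp60 and Texas Red secondary antibody, and imaged by confocal microscopy for mitochondrial localization.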

BGC-823 [15] = assay: Induction of Nur77 mediated apoptosis in human BGC823 cells at 5 ug/ml after 48 hrs by flow cytometry assay
[16] = molecular target: T1, Nuclear receptor subfamily 4immunitygroup A member 1; assay: Induction of Nur77-SRC3 interaction in HEK293T cells by GST-pull-down assay; format: cell-based; conditions: HEK-293T; how it was run: as §1
[17] = molecular target: Nuclear receptor subfamily 4 group A member 1 (Mus musculus) (UniProt P12813); assay: Agonist activity at Nur77 in wild-type mouse C57BL/6 assessed as hexokinase gene at 50 mg/kg, ip within 30 to 300 mins by real-time PCR analysis; format: functional, organism-based; parameters: dose 50 mg/kg
[18] = molecular target: T1, Nuclear receptor subfamily 4immunitygroup A member 1; assay: Agonist activity at Nur77 expressed in human BGC823 cells assessed as Nr4a1mRNA expression by real-time PCR; format: functional, cell-based; conditions: BGC-823
[19] = molecular target: Nuclear receptor subfamily 4 group A member 1 (Mus musculus) (UniProt P12813); assay: Agonist activity at Nur77 in wild-type mouse C57BL/6 assessed as glucose-6-phosphatase mRNA at 50 mg/kg, ip within 30 mins by real-time PCR analysis relative to control; format: functional, organism-based; parameters: dose 50 mg/kg
Saccharomyces cerevisiae = assay: Antimicrobial activity against Saccharomyces cerevisiae; format: functional, organism-based
[20] = molecular target: T1, Nuclear receptor subfamily 4immunitygroup A member 1; assay: Agonist activity at nuclear orphan receptor Nur77 in human BGC823 cells bearing beta-galactosidase expression vector assessed as transcriptional activation of NurRE reporter gene after 12 hrs by luciferase assay; format: functional, cell-based; conditions: BGC-823
BGC-823 [21] = assay: Induction of Nur77 mediated apoptosis in human BGC823 cells assessed as cytochrome C release from mitochondria at 5 uM after 24 hrs by Western blotting analysis; format: functional, cell-based
[22] = molecular target: Nuclear receptor subfamily 4 group A member 1 (Mus musculus) (UniProt P12813); assay: Agonist activity at Nur77 in Nr4A1 deficient mouse assessed as transcriptional activation of luciferase reporter gene relative to control; format: functional
HepG2 = assay: Antiproliferative activity against human HepG2 cells assessed as number of viable cells after 72 hrs by MTT assay; format: functional, cell-based
[23] = molecular target: T1, Nuclear receptor subfamily 4immunitygroup A member 1; assay: Binding affinity to Nur77 receptor expressed in human BGC823 cells; format: cell-based, BGC-823
[24] = molecular target: T1, Nuclear receptor subfamily 4immunitygroup A member 1; assay: Agonist activity at nuclear orphan receptor Nur77 expressed in human BGC823 cells co-transfected with pLuc-500 containing Nr4a1 promoter assessed as transcriptional activity; format: functional, cell-based; conditions: BGC-823
[25] = molecular target: T1, Nuclear receptor subfamily 4immunitygroup A member 1; assay: Agonist activity at Nur77 expressed in human gastric cancer BGC823 assessed as transactivation in presence of siRNA against Nur77; format: functional; conditions: Stomach
BGC-823 [26] = assay: Antitumor activity against human BGC823 cells expressing Nur77-WT xenografted in athymic nude mouse BALB/c assessed as increase in apoptotic cells by TUNEL assay
Staphylococcus aureus = assay: Antimicrobial activity against Staphylococcus aureus; format: functional, organism-based

T1 sequence (P22736 whole entry, the tested form may be a part): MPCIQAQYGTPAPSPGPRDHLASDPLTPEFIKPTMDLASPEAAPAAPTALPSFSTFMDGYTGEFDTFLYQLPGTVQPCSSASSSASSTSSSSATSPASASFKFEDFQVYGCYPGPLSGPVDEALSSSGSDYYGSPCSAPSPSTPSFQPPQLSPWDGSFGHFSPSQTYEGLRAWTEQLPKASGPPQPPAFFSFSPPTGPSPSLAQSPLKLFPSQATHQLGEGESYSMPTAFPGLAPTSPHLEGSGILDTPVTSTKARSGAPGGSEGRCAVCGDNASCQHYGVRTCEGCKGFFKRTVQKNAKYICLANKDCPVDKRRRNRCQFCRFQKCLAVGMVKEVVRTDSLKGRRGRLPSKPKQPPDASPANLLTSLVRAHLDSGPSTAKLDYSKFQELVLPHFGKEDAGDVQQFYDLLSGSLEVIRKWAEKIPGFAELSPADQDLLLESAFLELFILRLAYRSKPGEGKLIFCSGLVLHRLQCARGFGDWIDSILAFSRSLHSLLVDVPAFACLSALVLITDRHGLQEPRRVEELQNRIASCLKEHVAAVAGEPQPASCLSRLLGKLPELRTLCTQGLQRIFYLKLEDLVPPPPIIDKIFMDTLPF
Sequence of Nuclear receptor subfamily 4 group A member 1 (Mus musculus) (P12813 whole entry): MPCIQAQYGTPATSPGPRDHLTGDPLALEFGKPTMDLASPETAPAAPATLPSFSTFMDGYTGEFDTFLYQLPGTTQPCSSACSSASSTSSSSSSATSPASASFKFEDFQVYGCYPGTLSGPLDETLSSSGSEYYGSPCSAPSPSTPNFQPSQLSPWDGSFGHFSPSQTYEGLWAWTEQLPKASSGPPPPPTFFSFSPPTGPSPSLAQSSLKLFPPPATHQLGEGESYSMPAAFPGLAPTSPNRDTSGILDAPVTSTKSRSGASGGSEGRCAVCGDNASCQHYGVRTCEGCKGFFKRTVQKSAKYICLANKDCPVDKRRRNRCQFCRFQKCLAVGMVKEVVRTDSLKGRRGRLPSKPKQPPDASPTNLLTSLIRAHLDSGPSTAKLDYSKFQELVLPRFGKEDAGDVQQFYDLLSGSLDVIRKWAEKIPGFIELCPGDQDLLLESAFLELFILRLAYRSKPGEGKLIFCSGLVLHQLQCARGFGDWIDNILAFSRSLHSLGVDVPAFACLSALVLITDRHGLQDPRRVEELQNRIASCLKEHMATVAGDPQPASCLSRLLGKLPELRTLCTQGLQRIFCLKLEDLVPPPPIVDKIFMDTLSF
Sequence of Nuclear receptor subfamily 4 group A member 2 (Homo sapiens) (P43354 whole entry, the tested form may be a part): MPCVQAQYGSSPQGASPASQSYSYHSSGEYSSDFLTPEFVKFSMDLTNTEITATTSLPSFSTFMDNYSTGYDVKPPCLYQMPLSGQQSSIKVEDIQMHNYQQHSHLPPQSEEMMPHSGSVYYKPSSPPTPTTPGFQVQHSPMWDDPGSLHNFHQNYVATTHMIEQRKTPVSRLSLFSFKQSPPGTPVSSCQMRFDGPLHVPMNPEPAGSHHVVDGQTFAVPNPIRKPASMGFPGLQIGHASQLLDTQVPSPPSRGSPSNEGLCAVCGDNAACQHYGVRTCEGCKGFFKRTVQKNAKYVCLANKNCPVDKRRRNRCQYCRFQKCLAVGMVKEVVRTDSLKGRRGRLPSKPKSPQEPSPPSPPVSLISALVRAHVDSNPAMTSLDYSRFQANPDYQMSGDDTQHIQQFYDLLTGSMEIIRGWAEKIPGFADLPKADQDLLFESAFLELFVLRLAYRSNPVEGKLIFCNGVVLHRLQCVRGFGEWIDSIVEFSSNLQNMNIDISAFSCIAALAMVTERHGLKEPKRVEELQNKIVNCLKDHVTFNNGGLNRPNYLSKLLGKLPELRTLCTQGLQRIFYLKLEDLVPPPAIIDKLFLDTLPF
Sequence of Nuclear receptor subfamily 4 group A member 3 (Homo sapiens) (Q92570 whole entry, the tested form may be a part): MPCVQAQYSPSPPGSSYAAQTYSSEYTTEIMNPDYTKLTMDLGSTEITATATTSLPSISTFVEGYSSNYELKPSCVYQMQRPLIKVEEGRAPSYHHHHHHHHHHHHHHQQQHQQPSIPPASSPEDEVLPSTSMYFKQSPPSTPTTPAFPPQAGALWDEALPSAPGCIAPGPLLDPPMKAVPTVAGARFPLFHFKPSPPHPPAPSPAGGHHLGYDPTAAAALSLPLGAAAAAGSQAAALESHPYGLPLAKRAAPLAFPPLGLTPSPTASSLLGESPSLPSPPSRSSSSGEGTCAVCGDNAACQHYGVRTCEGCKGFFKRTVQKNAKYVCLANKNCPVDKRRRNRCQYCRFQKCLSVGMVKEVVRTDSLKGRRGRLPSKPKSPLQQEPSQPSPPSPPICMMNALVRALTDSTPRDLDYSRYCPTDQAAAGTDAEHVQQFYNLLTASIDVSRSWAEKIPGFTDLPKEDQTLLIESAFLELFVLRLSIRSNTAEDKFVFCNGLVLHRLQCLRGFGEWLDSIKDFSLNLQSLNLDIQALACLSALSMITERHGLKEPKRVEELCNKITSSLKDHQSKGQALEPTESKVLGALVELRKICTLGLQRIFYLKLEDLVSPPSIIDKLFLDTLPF

CCCCCCCC(=O)c1c(O)cc(O)cc1CC(=O)OCC [CYTOSPORONE B]
Activity [1]: inactive
inhibition (INH) (SW-620): >70%
fold change (FC) (Mus musculus [2]): 3
Activity [3]: Active
Activity [4]: Active
Activity [5]: inactive
fold change (FC) [6]: 6.23
Activity (BGC-823 [7]): Active
Activity [8]: inactive
Activity (BGC-823 [9]): 20.1%
Activity [10]: inactive
Activity [11]: Active
Activity [12]: inactive
Activity (Mus musculus [13]): 11.4 mM
inhibition (NIH3T3): Active
Activity (BGC-823 [14]): Active
Activity (BGC-823 [15]): 63.5%
Activity [16]: inactive
Activity [17]: inactive
Activity [18]: Active
Activity [19]: Active
IC50 (Saccharomyces cerevisiae): 1.56 µg/mL (≈ 4.84 µM)
Activity [20]: Active
Activity (BGC-823 [21]): Active
Activity [22]: inactive
Activity (HepG2): Active
pKd [23]: 6.13
Activity [24]: inactive
Activity [25]: inactive
Activity (BGC-823 [26]): Active
IC50 (Staphylococcus aureus): 12.5 µg/mL (≈ 38.8 µM)
